Results on 13 compounds are retold here after paper PMC3535304 (Bioorganic & medicinal chemistry, 2012).

SMILES strings stand for the structures. Entries after “also recorded” stand apart in the source; their conditions may differ. Where two headings read alike, the source gives them in different places.

The target of one assay is bovine brain tubulin (Bos taurus, UniProt P81947+Q6B856). Description: Inhibition of tubulin polymerization. Type of assay: biochemical. The note with it: read-out: Tubulin assembly IC50; tubulin at 10 μM, 20 min incubation.
In assay [1] the test system is HeLa cells. The note with it: read-out: IC50 (cell growth inhibition), mean ± SE, ref [12]; cited from earlier work.
For a further assay, the system named is HL-60 cells. The note with it: read-out: IC50 (cell growth inhibition); HL-60, mean ± SE; ref [12]; cited from earlier work.
In assay [2] the test system is HT-29 cells. The note with it: read-out: IC50 (cell growth inhibition); HT-29, mean ± SE; ref [12]; cited from earlier work.
In assay [3] the test system is MCF-7 cells. The note with it: read-out: IC50 (cell growth inhibition); MCF-7, mean ± SE; ref [12]; cited from earlier work.
Another assay has as its system A549 cells. The note with it: read-out: IC50 (cell growth inhibition), cited from earlier work.
For assay [4], the system named is Jurkat cells. The note with it: read-out: IC50 (cell growth inhibition), mean ± SE, ref [12]; cited from earlier work.
Assay [5] concerns MCF-7 cells. Description: In vitro antiproliferative assay. The note with it: 3e vs 2e, 3b vs 2b. Type of assay: cell-based, human.
The subject of assay [6] is HT-29 cells. Description: In vitro antiproliferative assay. Type of assay: cell-based, human. The note with it: 3d vs 2d, 3e vs 2e.
Assay [7] deals with HeLa cells. Description: Annexin-V/PI apoptosis assay. Type of assay: cell-based, human. The note with it: 250 or 500 nM, 24 or 48 h. In outline:
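HeLa cells exposed to test compound for 24 or 48 h, then labelled with annexin-V-FITC (kit protocol) and propidium iodide together. Red (PI) and green (FITC) fluorescence read by flow cytometry. Maximum DMSO 0.25%. Mean ± SEM of three independent experiments.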

The next assay concerns caspase-2. Put plainly: Western blot analysis in HeLa cells. Type of assay: cell-based, human. The note with it: 24 or 48 h. In short, it runs like this: (§1)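 HeLa cells were exposed to test compound for 24 or 48 h, washed in cold PBS, and lysed on ice for 30 min. Cleared lysate (20 μg protein, BCA) was run on 7.5–15% SDS-PAGE and moved to PVDF. Primary antibodies (2 h, room temperature) were procaspase-2, cleaved caspase-8, cleaved caspase-3, PARP and cyclin B1, followed by peroxidase secondary and ECL. Membranes were reprobed for β-actin.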
(Immunoblotting shows a protein as a band on a membrane.)

Another assay deals with caspase-8. Description: Western blot analysis in HeLa cells. Type of assay: cell-based, human. The note with it: 24 or 48 h. In short, it runs like this:
as §1

For the next assay, the system named is cyclin B. Put plainly: Western blot analysis in HeLa cells. Type of assay: cell-based, human. The note with it: 48 h. In outline: as §1
The test system of another assay is caspase-3. Put plainly: Western blot analysis in HeLa cells. Format: cell-based, human. The note with it: 24 and 48 h. In short, it runs like this:
as §1

Assay [8] concerns HeLa cells. Description: Flow cytometric analysis of cell cycle distribution. The note with it: 24 h, range tested 31 to 500 nM. Type of assay: cell-based, human. In short, it runs like this:
(§2)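 Exponentially growing cells (5 × 10⁵) were treated 24 h with test compound at 31–500 nM. They were then fixed in ice-cold 70% ethanol and treated with lysis buffer containing RNase A and 0.1% Triton X-100. DNA was stained with propidium iodide and content measured by flow cytometry, with cycle phases taken from DNA histograms. Mean ± SEM of three independent experiments.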
For orientation: Flow cytometry measures light scatter and fluorescence of single cells or particles in a stream.

Assay [9] has as its system mitochondrial polarization and ROS production. Put plainly: Mitochondrial functions. Type of assay: cell-based. The note with it: data not shown.
The subject of another assay is caspase-9. Put plainly: Western blot analysis in HeLa cells. Format: cell-based, human. The note with it: data not shown.
Assay [10] deals with six human cancer cell lines (HeLa, A549, HL-60, Jurkat, MCF-7, HT-29). Description: Antiproliferative activity across the panel of six human cancer cell lines. Type of assay: cell-based. The note with it: read-out: IC50 values against the six cell lines (range). In outline: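 Jurkat and HL-60 cells were grown in RPMI-1640; MCF-7, A549, HeLa and HT-29 in DMEM; all media had 10% FBS plus penicillin/streptomycin. Cells were seeded at 8 × 10³/well, held 18 h at 37 °C in 5% CO₂, then given fresh medium with test compound (DMSO stocks, ≤0.25% final) for 72 h. Viability was read by MTT. […] Mean ± SE, ≥3 experiments.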

The test system of assay [11] is Jurkat cells. Description: Flow cytometric analysis of cell cycle distribution. Format: cell-based, human. The note with it: 24 h. In outline:
as §2

Assay [12] deals with Jurkat cells. Put plainly: In vitro antiproliferative assay. Type of assay: cell-based. The note with it: Homo sapiens, 72 h, read-out: IC50 (cell growth inhibition). In outline:
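Jurkat cells were grown in RPMI-1640 with 10% FBS, penicillin G (115 units/mL) and streptomycin (115 μg/mL). Cells were seeded at 8 × 10³ per well and held 18 h at 37 °C in 5% CO₂. Medium was then replaced with fresh medium containing the test compound (DMSO ≤0.25% final) at various concentrations for 72 h. Viability was read by MTT.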

The subject of the next assay is LoVo^Doxo cells. The note with it: IC50 LoVo^Doxo / IC50 LoVo; ref [8]; cited from earlier work.
The subject of the next assay is LoVo cells. The note with it: read-out: IC50 (cell growth inhibition), ref [8]; cited from earlier work.
A further assay has as its system A549-T12 cells. The note with it: ref [8], cited from earlier work.
A further assay relates to CEM cells. Description: Cell growth inhibition, parental line of drug resistant pair. Type of assay: cell-based. The note with it: Homo sapiens, CCRF-CEM, read-out: IC50 (cell growth inhibition).
The test system of a further assay is CEM^Vbl100 cells. Put plainly: Cell growth inhibition, drug resistant cell line. Type of assay: cell-based. The note with it: Homo sapiens, CEM/VBL100, read-out: IC50 (cell growth inhibition). In short, it runs like this: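 Growth inhibition was read by MTT after 72 h exposure to a range of test-compound concentrations at 37 °C in 5% CO₂. DMSO was ≤0.25% final.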

Sequence of bovine brain tubulin (Q6B856 whole entry): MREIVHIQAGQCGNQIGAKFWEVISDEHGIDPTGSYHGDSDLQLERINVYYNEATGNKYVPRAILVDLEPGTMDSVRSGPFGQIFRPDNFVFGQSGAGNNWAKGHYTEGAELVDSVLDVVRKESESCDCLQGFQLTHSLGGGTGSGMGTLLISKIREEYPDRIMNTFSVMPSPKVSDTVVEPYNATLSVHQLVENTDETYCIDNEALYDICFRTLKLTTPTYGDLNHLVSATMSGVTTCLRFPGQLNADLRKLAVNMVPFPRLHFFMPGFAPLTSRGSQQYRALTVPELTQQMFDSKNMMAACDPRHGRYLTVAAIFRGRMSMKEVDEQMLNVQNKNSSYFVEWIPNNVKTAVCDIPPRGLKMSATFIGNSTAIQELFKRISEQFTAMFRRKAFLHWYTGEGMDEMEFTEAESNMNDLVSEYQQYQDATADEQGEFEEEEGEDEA
Sequence of bovine brain tubulin (P81947 whole entry): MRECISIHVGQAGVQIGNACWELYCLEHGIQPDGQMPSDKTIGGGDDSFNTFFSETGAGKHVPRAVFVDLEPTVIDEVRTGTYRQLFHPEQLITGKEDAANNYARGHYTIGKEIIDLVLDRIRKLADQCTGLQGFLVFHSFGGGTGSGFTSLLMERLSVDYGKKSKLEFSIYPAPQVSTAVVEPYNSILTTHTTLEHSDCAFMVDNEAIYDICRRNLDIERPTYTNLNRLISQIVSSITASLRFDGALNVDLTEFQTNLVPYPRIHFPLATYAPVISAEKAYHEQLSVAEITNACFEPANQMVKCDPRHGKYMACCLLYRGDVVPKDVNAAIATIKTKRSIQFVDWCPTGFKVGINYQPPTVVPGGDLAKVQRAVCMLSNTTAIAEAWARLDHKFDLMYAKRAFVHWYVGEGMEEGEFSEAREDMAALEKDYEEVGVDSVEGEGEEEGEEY

`COc1cc(-c2nc(N)sc2-c2ccc3ccccc3c2)cc(OC)c1OC` [2a]: the IC50 on bovine brain tubulin was 740 ± 10 nM; in the assay on HeLa cells [1] it was 1.6 ± 0.6 nM; in the assay with HL-60 cells, 2.7 ± 0.3 nM; in the assay with HT-29 cells [2] it was 23.9 ± 3.9 nM; in the assay with MCF-7 cells [3] it was 51.2 ± 9.2 nM; in the assay with A549 cells (A549, mean ± SE, ref [12]), 3.8 ± 0.6 nM. In addition, the IC50 with Jurkat cells [4] was 3.3 ± 0.9 nM.
As to `COc1cc(-c2nc(N)sc2-c2ccc(C)cc2)cc(OC)c1OC` [2b], the IC50 on bovine brain tubulin is 440 ± 10 nM; with HeLa cells [1], 0.73 ± 0.2 nM; in the assay on HL-60 cells it was 3.9 ± 1.1 nM; in the assay on HT-29 cells [2], 12.4 ± 5.1 nM; in the assay with MCF-7 cells [3], 280 ± 69.8 nM; in the assay with A549 cells (A549, mean ± SE, ref [12]), 42.8 ± 5.7 nM. In the assay with Jurkat cells [4], the IC50 is 3.9 ± 0.6 nM.
As for `COc1cc(-c2nc(N)sc2-c2ccc(C(F)(F)F)cc2)cc(OC)c1OC` [2c], the IC50 in the assay with HeLa cells [1] is 3.2 ± 0.4 nM; in the assay on HL-60 cells, 5.1 ± 1.1 nM; in the assay on HT-29 cells [2], 221 ± 50.2 nM; in the assay on MCF-7 cells [3], 0.4 ± 0.1 nM; with A549 cells (A549, mean ± SE, ref [12]), 357 ± 65 nM; in the assay on Jurkat cells [4] it was 8.5 ± 1.2 nM.
In the case of `COc1ccc(-c2sc(N)nc2-c2cc(OC)c(OC)c(OC)c2)cc1` [2d], the IC50 on bovine brain tubulin is 1100 ± 70 nM; in the assay with HeLa cells [1], 2.3 ± 0.2 nM; in the assay with HL-60 cells, 3.2 ± 1.2 nM; in the assay with HT-29 cells [2] it was 11.7 ± 3.9 nM; with MCF-7 cells [3] it was 60.9 ± 8.4 nM; with A549 cells (A549, mean ± SE, ref [12]), 20.2 ± 1.7 nM. The half-inhibitory concentration (IC50) with Jurkat cells [4] is 2.1 ± 0.4 nM.
For the compound `CCOc1ccc(-c2sc(N)nc2-c2cc(OC)c(OC)c(OC)c2)cc1` [2e], the IC50 was 610 ± 50 nM on bovine brain tubulin; 0.03 ± 0.005 nM with HeLa cells [1]; 0.9 ± 0.3 nM with HL-60 cells; 38.2 ± 11.4 nM in the assay on HT-29 cells [2]; 44 ± 6.3 nM in the assay on MCF-7 cells [3]; 0.09 ± 0.01 nM with A549 cells (A549, mean ± SE, ref [12]). The 50% inhibitory concentration (IC50) with Jurkat cells [4] was 0.14 ± 0.05 nM.
With `CNc1nc(-c2cc(OC)c(OC)c(OC)c2)c(-c2ccc(C)cc2)s1` [3b, 4-(3,4,5-Trimethoxyphenyl)-N-methyl-5-p-tolylthiazol-2-amine], in the assay with MCF-7 cells [5], the “fold more potent than 2-amino counterpart” value was around 28 fold.
Turning to `CNc1nc(-c2cc(OC)c(OC)c(OC)c2)c(-c2ccc(OC)cc2)s1` [3d, 4-(3,4,5-Trimethoxyphenyl)-5-(4-methoxyphenyl)-N-methylthiazol-2-amine], the “fold more potent than 2-amino counterpart” value in the assay with HT-29 cells [6] turned out to be 2 fold.
As to `CCOc1ccc(-c2sc(NC)nc2-c2cc(OC)c(OC)c(OC)c2)cc1` [3e, 5-(4-Ethoxyphenyl)-4-(3,4,5-trimethoxyphenyl)-N-methylthiazol-2-amine], the “induction of apoptotic (annexin-V positive) cells” value in the assay with HeLa cells [7] is listed as “Analogous behaviour but with a stronger effect”. Moreover, in the assay on HT-29 cells [6], the “fold more potent than 2-amino counterpart” value was 10 fold. Further, the “caspase-2 activation (disappearance of uncleaved protein)” value in the assay on caspase-2 was “clear caspase-8 and caspase-2 activation”. Also, in the assay on caspase-8, the “caspase-8 activation (appearance of cleavage product)” value was “clear caspase-8 and caspase-2 activation”. Besides, in the assay with cyclin B, the “cyclin B expression” value is recorded as “slight decrease”. Also, in the assay on caspase-3, the caspase-3 activation entry is “clear activation of caspase-3” and the “cleavage of caspase-3 substrate PARP” value was “cleavage of the caspase-3 substrate PARP”. Also, in the assay with HeLa cells [8], the “concentration at which G2/M accumulation was first observed” value (“concentration” for short) amounted to 31 nM. Besides, the “effect on mitochondrial polarization and ROS production” value in [9] is reported as “did not cause mitochondrial depolarization; also recorded: only slightly affected”. For the same compound, the caspase-9 activation entry in the assay with caspase-9 is recorded as “did not induce activation of caspase-9”. For the same compound, the IC50 in assay [10] lay in the range of 1.7 to 38 nM.
For the compound `COc1cc(-c2nc(C)sc2-c2ccc3ccccc3c2)cc(OC)c1OC` [3k, 4-(3,4,5-Trimethoxyphenyl)-2-methyl-5-(naphthalen-2-yl)thiazole], in the assay with HeLa cells [7], the “induction of apoptotic (annexin-V positive) cells” value is “significant induction of apoptotic cells”. The “concentration” value in the assay on Jurkat cells [11] is reported as 125 nM. Moreover, the “caspase-2 activation (disappearance of uncleaved protein)” value in the assay on caspase-2 is “clear caspase-8 and caspase-2 activation”. Also, the “caspase-8 activation (appearance of cleavage product)” value in the assay on caspase-8 is “clear caspase-8 and caspase-2 activation”. Besides, in the assay with caspase-3, the caspase-3 activation entry is given as “clear activation of caspase-3” and the “cleavage of caspase-3 substrate PARP” value is recorded as “cleavage of the caspase-3 substrate PARP”. Also, the “concentration” value in the assay with HeLa cells [8] is 125 nM. The “effect on mitochondrial polarization and ROS production” value in [9] is on record as “only slightly affected”. The caspase-9 activation result in the assay on caspase-9 is recorded as “did not induce activation of caspase-9”.
Regarding `COc1ccc(/C=C\c2cc(OC)c(OC)c(OC)c2)cc1O` [CA-4, Combretastatin A-4], in the assay on Jurkat cells [12], the IC50 stood at 5 ± 0.6 nM.
As to `COc1cccc2c1C(=O)c1c(O)c3c(c(O)c1C2=O)C[C@@](O)(C(=O)CO)C[C@@H]3O[C@H]1C[C@H](N)[C@H](O)[C@H](C)O1` [Doxorubicin], the Resistance ratio with LoVo^Doxo cells is on record as 109.6. Further, the IC50 in the assay with LoVo cells is 120 ± 30 nM.
As for `CC(=O)O[C@H]1C(=O)[C@@]2(C)[C@H]([C@H](OC(=O)c3ccccc3)[C@]3(O)C[C@H](OC(=O)[C@H](O)[C@@H](NC(=O)c4ccccc4)c4ccccc4)C(C)=C1C3(C)C)[C@]1(OC(C)=O)CO[C@@H]1C[C@@H]2O` [Taxol], the Resistance ratio in the assay with A549-T12 cells (IC50 A549-T12 / IC50 A549) was 10.4. Moreover, the IC50 in the assay with A549-T12 cells (read-out: IC50 (cell growth inhibition), A549-T12) was 75.2 ± 12.5 nM; in the assay on A549 cells (A549, ref [8]), 7.2 ± 0.1 nM.
As for `CC[C@]1(O)C[C@@H]2CN(CCc3c([nH]c4ccccc34)[C@@](C(=O)OC)(c3cc4c(cc3OC)N(C)[C@H]3[C@@](O)(C(=O)OC)[C@H](OC(C)=O)[C@]5(CC)C=CCN6CC[C@]43[C@@H]65)C2)C1` [Vinblastine], the results for the IC50 with CEM cells and with CEM^Vbl100 cells were 0.8 ± 0.1 nM and 205 ± 46 nM, respectively.

A word on the IC50: it is the concentration needed to halve the response being measured.
